Assay results as given in ChEMBL document CHEMBL3286351, “Antibacterial evaluation of structurally amphipathic, membrane active small cationic peptidomimetics: synthesized by incorporating 3-amino benzoic acid as peptidomimetic element” (Eur J Med Chem, 2014).
Values after ≈ are worked out from the molar mass of the structure shown. Active and inactive are the calls of the source. The rule behind the calls is not given here. Where a SMILES comes first, the peptide text is derived from it. [ ]: non-standard residue; d: D form. 3Abz = Nc1cccc(C(=O)O)c1; Orn = NCCC[CH](N)C(=O)O

Columns and labels:
[1] = test system: Staphylococcus epidermidis; test: Antibacterial activity against methicillin-resistant Staphylococcus epidermidis ATCC 51625 assessed as growth inhibition after 18 hrs by CLSI microdilution broth assay; format: functional; details: ATCC 51625, 18 h
Method in brief: (§1)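 Modified CLSI broth microdilution in Mueller-Hinton broth. Wells held 90 µL of about 2 × 10^5 CFU/mL inoculum plus 10 µL of serially diluted peptidomimetic, range 0.7-100 µg/mL. Plates were incubated overnight with agitation at 37 °C and absorbance read at 600 nm after 18 h. Controls: inoculum without compound, and uninoculated broth. Run in triplicate.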

[2] = Induction of hemolysis in human RBC assessed as hemoglobin release after 1 hr by microtiter plate reader analysis; format: cell-based, Erythrocyte; details: for HC10: erythrocyte, 1 h; for HC50 at 1 h: red blood cells
Method in brief: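 Freshly isolated human RBCs washed three times in PBS (35 mM phosphate, 150 mM NaCl, pH 7.2) and used as a 4% (v/v) suspension. Mixed 1:1 with twofold serial dilutions of compound, incubated 1 h at 37 °C without agitation, then centrifuged. Supernatant A540 read. PBS defined 0% and 1% Triton X-100 defined 100% lysis; HC50 and HC10 derived.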

[3] = Selectivity ratio of HC50 for hemolysis in human RBC to MIC for Staphylococcus aureus
HaCaT [4] = test: Cytotoxicity against human HaCaT cells assessed as decrease in cell viability after 24 hrs by MTT assay; format: cell-based
Method in brief: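 HaCaT keratinocytes grown as a monolayer in DMEM with 10% FBS and penicillin/streptomycin, 37 °C, 5% CO2. Seeded 24 h, then exposed to compound for 24 h. MTT (5 mg/mL stock in PBS) added for 4 h; formazan dissolved in isopropanol and read at 570 nm. Growth inhibition calculated relative to medium-only controls. Two independent experiments in triplicate.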

HaCaT [5] = test: Cytotoxicity against human HaCaT cells at 100 to 500 ug/ml after 24 hrs by LDH release assay; format: cell-based
Method in brief: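 HaCaT cells (DMEM with 10% FBS, 37 °C, 5% CO2) seeded for 24 h, then treated with varying concentrations for 24 h. LDH measured at 490 nm in both supernatant and trypsinized cell lysate with a non-radioactive kit. % release = supernatant/(supernatant + lysate) × 100. Two independent experiments in triplicate.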

Staphylococcus aureus [6] = test: Bactericidal activity against Staphylococcus aureus MTCC 3160 assessed as number of bacteria at 4 times MIC measured within 30 mins by time kill assay (reference value: 10^6 CFU/ml); format: functional
Method in brief: (§2)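 Time-kill assay. […] Aliquots taken at fixed intervals were serially diluted and plated on Mueller-Hinton agar. CFU were counted after 24 h at 37 °C. Two independent experiments, each in triplicate.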

Escherichia coli [7] = test: Bactericidal activity against Escherichia coli MTCC 723 assessed as number of bacteria at 4 times MIC measured within 30 mins by time kill assay (reference value: 10^6 CFU/ml); format: functional; method in brief: as §2
Lipid bilayer [8] = test: Membrane permeabilization in bacterial membrane model consisting large unilamellar vesicle of dipalmitoylphosphatidylcholine:dipalmitoylphosphatidylglycerol at ratio of 7:3 assessed as calcein release at 15 ug/ml after 20 mins by fluorescence assay; format: cell membranes
Method in brief: (§3)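 LUVs of DPPC:DPPG 7:3 (w/w) loaded with 70 mM calcein (150 mM NaCl, 0.1 mM EDTA, pH 7.4). Made by freeze-thaw and extrusion through 100 nm filters; free dye removed on Sephadex G-50; diameter 110-130 nm. Diluted to 40 µM lipid and exposed to 5-15 µg/mL compound. Fluorescence read at ex 490/em 520 nm each minute for 20 min, then every 10 min. Triton X-100 defined 100% release.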

Lipid bilayer [9] = test: Membrane permeabilization in bacterial membrane model consisting large unilamellar vesicle of dipalmitoylphosphatidylcholine:dipalmitoylphosphatidylglycerol at ratio of 7:3 assessed as calcein release at 5 ug/ml after 50 mins by fluorescence assay; format: cell membranes; method in brief: as §3
Lipid bilayer [10] = test: Membrane permeabilization in bacterial membrane model consisting large unilamellar vesicle of dipalmitoylphosphatidylcholine:dipalmitoylphosphatidylglycerol at ratio of 7:3 assessed as calcein release after 5 mins by fluorescence assay; format: cell membranes; method in brief: as §3
[11] = Membrane permeabilization in mammalian membrane model consisting large unilamellar vesicle of dipalmitoylphosphatidylcholine:cholesterol at ratio of 10:1 assessed as calcein release at 15 ug/ml after 5 mins by fluorescence assay; format: cell membranes
Method in brief: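 LUVs of DPPC/cholesterol 10:1 (w/w) loaded with calcein, extruded through 100 nm filters, and cleared of free dye on Sephadex G-50. Diluted to 40 µM lipid in calcein-free buffer (150 mM NaCl, 0.1 mM EDTA). Calcein release read at ex 490/em 520 nm, normalized to Triton X-100 lysis.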

Escherichia coli [12] = test: Induction of membrane damage in Escherichia coli at 4 times MIC after 2 hrs by DAPI/propidium iodide staining based fluorescence microscopy; format: functional, organism-based
Method in brief: (§4)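 Stained with PI (5 µg/mL) for 15 min in the dark at 0 °C, washed, then DAPI (10 µg/mL) for 15 min in the dark at 0 °C. Untreated cells processed identically as controls. Imaged by fluorescence microscopy with a 60× oil objective.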

Staphylococcus aureus [13] = test: Induction of membrane damage in Staphylococcus aureus at 4 times MIC after 2 hrs by DAPI/propidium iodide staining based fluorescence microscopy; format: functional, organism-based; method in brief: as §4
Staphylococcus aureus [14] = test: Antibacterial activity against Staphylococcus aureus MTCC 3160 assessed as growth inhibition treated for 16 days by two-fold dilution assay; format: functional, organism-based
Staphylococcus aureus [15] = test: Antibacterial activity against methicillin-resistant Staphylococcus aureus ATCC BAA-1720 assessed as growth inhibition treated for 16 days by two-fold dilution assay; format: functional, organism-based
Method in brief: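 Serial-passage resistance study. Start from the initial MIC by broth microdilution, then expose cells to doubling dilutions in triplicate wells. After each 18 h incubation, pool the wells with the highest concentration still showing visible growth and re-inoculate at about 2 × 10^6 CFU/mL.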

Plasma [16] = test: Stability in human plasma assessed as compound degradation after 1 hr by RP-HPLC analysis; format: ADME, cell-free
Method in brief: (§5)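 Compound (1 mg/mL stock in water; 50 µL) added to 1 mL fresh heparinized human plasma and held at 37 °C. Samples taken at 30 min, 1, 2, 6, 12 and 24 h. Proteins precipitated with 95% ethanol, cooled at 4 °C for 15 min and centrifuged at 18,000 g. Supernatant analyzed by RP-HPLC with UV detection at 280 nm.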

[17] = Stability in human plasma assessed as compound degradation after 2 hrs by RP-HPLC analysis; format: ADME, cell-free; details: read-out: Drug degradation; method in brief: as §5
Plasma [18] = test: Stability in human plasma assessed as compound degradation after 24 hrs by RP-HPLC analysis; format: ADME, cell-free; details: 24 h; method in brief: as §5
[19] = Proteolytic stability assessed as trypsin (unknown origin)-mediated compound degradation after 36 hrs by RP-HPLC analysis; format: ADME; details: human
Method in brief: (§6)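 Compound at 1 mg/mL in 0.1 M NH4HCO3 (pH 8.2) combined with trypsin or α-chymotrypsin solution (1 mg enzyme per 50 mL of the same buffer) at 37 °C. Aliquots taken over time and quenched with 10% formic acid. Remaining compound quantified by C18 RP-HPLC. An enzyme-free control was run for each test.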

trypsin = test: (§7) Proteolytic stability assessed as trypsin (unknown origin)-mediated compound degradation by measuring compound remaining after 4 days by RP-HPLC analysis; format: ADME; details: human, trypsin; read-out: Stability; method in brief: as §6
[20] = Proteolytic stability assessed as alpha chymotrypsin (unknown origin)-mediated compound degradation after 24 hrs by RP-HPLC analysis; format: ADME; details: human; method in brief: as §6
alpha chymotrypsin = test: Proteolytic stability assessed as alpha chymotrypsin (unknown origin)-mediated compound degradation by measuring compound remaining after 4 days by RP-HPLC analysis; format: ADME; details: human, read-out: Stability; method in brief: as §6
[21] = Retention time of the compound by HPLC analysis; format: physicochemical
Method in brief: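 Analytical RP-HPLC on a C18 column (5 µm, 4.6 × 250 mm) at room temperature. Run a linear gradient of 0.5-60% acetonitrile containing 0.05% TFA against water containing 0.05% TFA at 0.5 mL/min.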

Escherichia coli [22] = test: Antibacterial activity against Escherichia coli MTCC 723 assessed as growth inhibition after 18 hrs by CLSI microdilution broth assay; format: functional; details: MTCC 723, 18 h
Pseudomonas aeruginosa = test: Antibacterial activity against Pseudomonas aeruginosa MTCC 2295 assessed as growth inhibition after 18 hrs by CLSI microdilution broth assay; format: functional; details: MTCC 2295, 18 h
Staphylococcus aureus [23] = test: Antibacterial activity against Staphylococcus aureus MTCC 3160 assessed as growth inhibition after 18 hrs by CLSI microdilution broth assay; format: functional; details: MTCC 3160, 18 h
Bacillus subtilis = test: Antibacterial activity against Bacillus subtilis MTCC 2763 assessed as growth inhibition after 18 hrs by CLSI microdilution broth assay; format: functional; details: MTCC 2763, 18 h
Staphylococcus aureus [24] = test: Antibacterial activity against methicillin-resistant Staphylococcus aureus ATCC BAA-1720 assessed as growth inhibition after 18 hrs by CLSI microdilution broth assay; format: functional; details: ATCC BAA-1720, 18 h; method in brief: as §1
Lipid bilayer [25] = test: Membrane permeabilization in bacterial membrane model consisting large unilamellar vesicle of dipalmitoylphosphatidylcholine:dipalmitoylphosphatidylglycerol at ratio of 7:3 assessed as calcein release at 5 ug/ml after 90 mins by fluorescence assay; format: cell membranes; method in brief: as §3
Lipid bilayer [26] = test: Membrane permeabilization in bacterial membrane model consisting large unilamellar vesicle of dipalmitoylphosphatidylcholine:dipalmitoylphosphatidylglycerol at ratio of 7:3 assessed as calcein release at 15 ug/ml after 90 mins by fluorescence assay; format: cell membranes; method in brief: as §3
[27] = as §7; format: ADME; details: human, 96 h; method in brief: as §6

SMILES | MIC [1] [µg/mL] | HC10 [2] [µg/mL] | HC50 at 1 h [2] [µg/mL] | Selectivity ratio [3] | Activity (HaCaT [4]) | Activity (HaCaT [5]) | CFU/ml (Staphylococcus aureus [6]) | CFU/ml (Escherichia coli [7]) | Activity (Lipid bilayer [10]) | Activity [11] | Activity (Escherichia coli [12]) | Activity (Staphylococcus aureus [13]) | inhibition (Staphylococcus aureus [14]) | inhibition (Staphylococcus aureus [15]) | Stability (Plasma [18]) | Stability [20] | remaining at 96 h (alpha chymotrypsin) [%] | Retention_time [21] [min] | MIC (Escherichia coli [22]) [µg/mL] | MIC (Pseudomonas aeruginosa) [µg/mL] | further results
N=C(N)NCCCC(NC(=O)C(Cc1c[nH]c2ccccc12)NC(=O)c1cccc(NC(=O)C(Cc2c[nH]c3ccccc23)NC(=O)C(CCCNC(=N)N)NC(=O)C(N)Cc2c[nH]c3ccccc23)c1)C(N)=O (stereo not given) (H-WRW[3Abz]WR-NH2; configuration not given here) | 5 (≈ 4.96 µM) | 80 | 310 | 62 | Dose-dependent effect | Toxic | 1000 | 1000 | Dose-dependent effect | inactive | Active | Active | Active | Active | Stable | Stable | 70 | 27.34 | 7.5 (≈ 7.45 µM) | 12.5 (≈ 12.4 µM) | Activity (Lipid bilayer [8]): 47%; Activity (Lipid bilayer [9]): 19%; Stability (Plasma [16]): Stable; metabolised at 2 h [17]: 6.58%; Stability [19]: Stable; remaining at 96 h (trypsin): 65%; MIC (Staphylococcus aureus [23]): 5 µg/mL (≈ 4.96 µM); MIC (Bacillus subtilis): 20 µg/mL (≈ 19.9 µM); MIC (Staphylococcus aureus [24]): 5.5 µg/mL (≈ 5.46 µM)
NCCCC(NC(=O)C(Cc1c[nH]c2ccccc12)NC(=O)c1cccc(NC(=O)C(Cc2c[nH]c3ccccc23)NC(=O)C(CCCN)NC(=O)C(N)Cc2c[nH]c3ccccc23)c1)C(N)=O (stereo not given) (H-W[Orn]W[3Abz]W[Orn]-NH2; configuration not given here) | 6.25 (≈ 6.77 µM) | 100 | 390 | 62.4 | Dose-dependent effect | Toxic | 1000 | 1000 | Dose-dependent effect | inactive | Active | Active | Active | Active | Stable | Stable | 70 | 25.378 | 20 (≈ 21.7 µM) | 15.5 (≈ 16.8 µM) | Activity (Lipid bilayer [25]): 23%; Activity (Lipid bilayer [26]): 48%; Stability [27]: Stable; MIC (Staphylococcus aureus [23]): 6.25 µg/mL (≈ 6.77 µM); MIC (Bacillus subtilis): 25 µg/mL (≈ 27.1 µM); MIC (Staphylococcus aureus [24]): 5 µg/mL (≈ 5.42 µM)
